# Screening results from PubChem.
# Kir21 block = blocks the mouse Kir2.1 inward-rectifier potassium channel; P35561; HEK293-Kir2.1, FluxOR thallium flux fluorescence; active compounds read low; B-score at 10 µM; 310,000 tested, 0.85% active; AID 1672;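 active = fluorescence ratio B-score at or below minus 3 SD of library scores, with starting-brightness B-score within 2 SD, cut at about -4.2 in these data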;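 also: channel flux triggered by added potassium and thallium sulfate stimulus; B-score of peak minus minimum fluorescence over baseline after thallium stimulus; more negative B-score means stronger Kir2.1 block with less thallium influx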
# TRPC4 block = inhibitors of mouse TRPC4 channel; 300,000 tested, 0.39% active; HEK293 TRPC4beta/mu-opioid, DAMGO-evoked Fluo4 calcium flux; active compounds read low; B-score at 10 µM; AID 2247; Q9QUQ5;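 active = B-score over 3 SD under the library average, no early fluorescence shift, positive overall ratio signal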
#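 Assay system: HEK293 cells with stable TRPC4beta plus mu-opioid receptor expression; Probe or stimulus: DAMGO in two steps, submaximal then maximal; Dosing: single-point compound dosing; Measured by: Fluo4 calcium-dye fluorescence, kinetic read; Read-out basis: B score from integrated Fluo4 fluorescence ratio.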
# TRPC6 act = mouse TRPC6 channel activation; Q61143; HEK293-TRPC6 membrane potential dye fluorescence; active compounds read high; B-score at 10 µM; 310,000 tested, 0.13% active;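 active = B-score of the integrated fluorescence ratio above library mean plus 3 SD, and starting fluorescence ratio within library mean plus 5 SD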;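 also: higher score means more depolarization so channel activation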
# TRPC6 inh = mouse TRPC6 channel inhibition; AID 2553; Q61143; B-score at 10 µM; 310,000 tested, 1.1% active; HEK293-TRPC6, membrane potential dye, ACh-evoked depolarization; active compounds read low;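 active = B-score under library mean minus 3 SD, initial fluorescence not abnormally high, positive integrated signal ratio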;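 also: B-score derived from integrated fluorescence ratio over the kinetic read; more negative B-score means stronger inhibition of depolarization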
# TRPC4 PAM = allosterically enhances the mouse TRPC4 cation channel | Q9QUQ5 | HEK293 TRPC4beta/mu-opioid, DAMGO EC20, Fluo-4 Ca2+ flux; active compounds read high | B-score at 10 µM | 310,000 tested, 0.42% active;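 active = B-score of calcium response area above 5 SD of library B-scores, with initial fluorescence ratio within 5 SD of library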;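 also: B-score of integrated fluorescence ratio over time as area under calcium response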
# TRPC4 act = activators of mouse TRPC4 channel. Q9QUQ5. HEK293 TRPC4beta/mu-opioid, Fluo4 calcium fluorescence; active compounds read high. B-score at 10 µM. 310,000 tested, 0.49% active. AID 2237;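 active = B-score above 5 SD of library B-scores, and initial fluorescence ratio not above library mean plus 5 SD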;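 also: positive B-score marks a calcium rise read as TRPC4 activation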
#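 Assay system: HEK293 stable line with TRPC4beta plus mu-opioid receptor; schedule: 45 min room-temperature Fluo4 loading, 110 s read; technique: kinetic Fluo4 calcium fluorescence; evaluation: integrated baseline-normalised fluorescence ratio, converted to per-well B score; controls: buffer (low) and maximal DAMGO (high)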
# TRPC4 spec 2 = second check of whether TRPC6 inhibitors also affect mouse TRPC4; AID 2776; shares compounds with TRPC6 inh; HEK293 TRPC4/MOR, membrane potential dye fluorescence; channel activated by saturating DAMGO dose; inhibition, % at 10 µM; 920 tested, 42% active;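 active = compounds whose fluorescence signal differed from control wells by over 3 SD, either direction, in both duplicate plates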
# TRPC4 spec = tests whether TRPC6 inhibitors also affect mouse TRPC4; shares compounds with TRPC6 inh; HEK293 TRPC4/mu-opioid, membrane potential fluorescence; activity change, negative = inhibition, % at 10 µM; 920 tested, 61% active; AID 2777;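 active = rise or fall in signal beyond 3 SD of buffer-only wells in both replicate plates, either sign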;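 also: integrated kinetic ratio of fluorescence range over baseline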
# HEK293 MPD ctr 2-1 = parental HEK293 nonspecific activity of TRPC6 inhibitors, second screen. AID 2779. signal change vs control, % at 10 µM. shares compounds with TRPC6 inh. parental HEK293 membrane potential dye fluorescence; maximal acetylcholine challenge after compound addition. 920 tested, 31% active;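 active = membrane potential signal moving either way by over 3 SD of the maximum-effect control, in both duplicate plates, meaning non-specific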
# HEK293 MPD ctr-1 = parental HEK293 nonspecific activity of TRPC6 inhibitors | shares compounds with TRPC6 inh | AID 2780 | parental HEK293 membrane potential dye fluorescence | membrane potential signal change, % at 10 µM | 920 tested, 60% active;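 active = membrane potential signal shifting up or down by more than 3 SD of buffer-only wells, on both duplicate plates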
# HEK293 MPD ctr-2 = checks TRPC6 modulator effects in parental HEK293 cells; shares compounds with TRPC6 inh; membrane potential dye fluorescence; membrane potential signal change, % at 10 µM; 2,400 tested, 51% active;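 active = membrane potential signal moves up or down beyond 5 SD from buffer-only wells, on both duplicate plates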
# HEK293 MPD ctr 2-2 = second check of TRPC6 modulator effects in parental HEK293 cells. shares compounds with TRPC6 inh. 2,400 tested, 14% active. membrane potential dye fluorescence; after compound, maximal acetylcholine stimulation. inhibition, % at 10 µM. AID 488926;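 active = membrane potential signal drops by more than 5 SD from the mean control signal, in both duplicate plates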;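 also: plate controls were acetylcholine ECmax control wells for no effect and buffer only wells for full effect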
# TRPC4 ctr mod = tests whether TRPC6 modulators also affect mouse TRPC4 | HEK293 TRPC4/mu-opioid, membrane potential fluorescence | percent change from control (negative = decrease, positive = increase), % at 10 µM | 2,400 tested, 69% active | shares compounds with TRPC6 inh;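 active = membrane potential signal moved up or down beyond 5 SD of buffer control wells, in both duplicate plates, actives on both sides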;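 also: plate controls were assay buffer wells for no effect and DAMGO maximal-effect wells for full effect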
# TRPC4/MOR inh 2 = mouse TRPC4 off-target activity of TRPC6 modulators, second screen. shares compounds with TRPC6 inh. 2,400 tested, 55% active. inhibition, % at 10 µM. HEK293 TRPC4/mu-opioid, membrane potential dye fluorescence; stimulated with maximal-effect DAMGO;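 active = drop in membrane potential signal beyond 5 SD of the control wells in both duplicate plates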;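 also: TRPC4 counter screen for TRPC6 hits run under conditions tuned for TRPC6 not TRPC4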
# TRPC6 inh conf = mouse TRPC6 inhibitor confirmation | shares compounds with TRPC6 inh | HEK293-TRPC6, membrane potential dye, ACh-evoked depolarization | inhibition, % at 10 µM | 3,300 tested, 43% active;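 active = fluorescence ratio falls more than 5 SD below the full-stimulation control mean, in both duplicate runs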;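 also: integrated fluorescence ratio of peak minus minimum over baseline after agonist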
# TRPC6 act conf = confirmation of mouse TRPC6 activators; HEK293-TRPC6 membrane potential dye fluorescence, FDSS; shares compounds with TRPC6 inh; activation, % at 10 µM; 2,800 tested, 11% active;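 active = ratio signal rise beyond 5 SD above unstimulated control wells' mean, seen in both duplicate runs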;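 also: plate controls were buffer EC0 wells for no effect and acetylcholine ECmax response for full effect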
# An asterisk follows results filed as active; i = inactive; nt = no result shown. Shown are actives, neighbours in structure and some others; about 2.9% of the full set was active somewhere.
SMILES,Kir21 block,TRPC4 block,TRPC6 act,TRPC6 inh,TRPC4 PAM,TRPC4 act,HEK293 MPD ctr-2,HEK293 MPD ctr 2-2,TRPC4 ctr mod,TRPC4/MOR inh 2,TRPC6 inh conf,TRPC6 act conf,others
CSc1nc(N)c2c3c(sc2n1)CN(C)CC3,-1.4,i,i,-7*,i,i,-124%*,i,-25%*,i,i,i,
COc1ccc(S(=O)(=O)N2CCCOC2CNC(=O)C(=O)NCCc2ccco2)cc1 (stereo not drawn),-0.24,i,i,i,i,i,nt,nt,nt,nt,nt,nt,
CN1CCCC(C#CC(O)(c2ccccc2)c2ccccc2)C1 (stereo not drawn),0.34,i,i,-8.8*,i,i,nt,nt,nt,nt,i,i,TRPC4 spec 2=i;TRPC4 spec=i;HEK293 MPD ctr 2-1=i;HEK293 MPD ctr-1=i
c1ccc2c(N3CCCC3)nc(-c3ccncc3)nc2c1,1,i,i,-7.2*,i,i,-248%*,i,-42%*,35%*,39%*,i,
CC1(C)c2[nH]c3ccccc3c2C[C@H]2C(=O)N(Cc3ccc(F)cc3)C(=O)N21,1,i,i,-5.5*,i,i,i,i,-9.0%*,i,i,i,
COc1ccc(NC(=O)CN(C)C(=O)Cn2cnc3c2c(=O)n(C)c(=O)n3C)cc1,0.92,i,i,i,i,i,nt,nt,nt,nt,nt,nt,
CCOC(=O)c1cn(CC)c2cc3c(cc2c1=O)OCO3,0.76,i,i,-5.8*,i,i,-126%*,i,-32%*,32%*,i,i,
COc1ccc(-c2nc(C(=O)NCCCN3CCOCC3)cc3c2[nH]c2ccccc23)cc1OC,-0.85,i,i,-5.6*,i,i,i,i,-18%*,67%*,46%*,i,
O=C(CN1C(=O)C(=O)N(Cc2ccccc2)C1=O)Nc1ccc(F)c(Cl)c1,0.89,i,i,i,i,i,nt,nt,nt,nt,nt,nt,
CCCCOc1ccc(CSCCN)cc1Cl,-3.8,i,i,-6.2*,i,i,i,i,i,59%*,45%*,i,
Oc1sc(C=Nc2ccccc2)c2ccccc12,-2.1,i,13*,i,i,i,322%*,i,139%*,46%*,i,i,
C/C(CC(=O)Nc1ccc2c(c1)OCCO2)=N\NC(=O)C(=O)Nc1ccccc1C,0.12,i,i,i,i,i,nt,nt,nt,nt,nt,nt,
COc1cccc(/C=N/NC(=S)NC2CC3CC2C2C=CCC32)c1O (stereo not drawn),0.36,i,i,i,i,i,nt,nt,nt,nt,nt,nt,
Cc1nc2c(C)cccc2c2c1COC2,0.75,i,i,-9.1*,i,i,nt,nt,nt,nt,61%*,i,TRPC4 spec 2=i;TRPC4 spec=-30%*;HEK293 MPD ctr 2-1=36%*;HEK293 MPD ctr-1=-434%*
CC1(C)CC(=O)C2=C(C1)NC1=C(C(=O)c3ccccc31)C2c1ccccc1 (stereo not drawn),0.38,i,i,i,i,i,nt,nt,nt,nt,nt,nt,
Cc1cc(N=Nc2ccccc2)c(NCC(O)C(O)C(O)CO)cc1C (stereo not drawn),2.1,i,i,-8.1*,i,i,nt,nt,nt,nt,80%*,i,TRPC4 spec 2=32%*;TRPC4 spec=-30%*;HEK293 MPD ctr 2-1=i;HEK293 MPD ctr-1=-542%*
COc1cc([N+](=O)[O-])ccc1NC(=O)Nc1cnccn1,-0.04,i,i,-5.5*,i,i,i,i,76%*,90%*,58%*,nt,
O=C(CCCN1CCC(C(=O)c2ccc(F)cc2)CC1)c1ccc(F)cc1,-0.31,i,i,i,i,i,nt,nt,nt,nt,nt,nt,
OCC[C@@H]1C[C@H](O)[C@@H](O)[C@@]2(Cc3ccccc3O2)O1,-0.3,i,i,i,i,i,nt,nt,nt,nt,nt,nt,
Cc1ccc(S(=O)(=O)NCC(=O)N2CCN(S(=O)(=O)c3ccc(Cl)cc3)CC2)cc1C,0.42,i,i,i,i,i,nt,nt,nt,nt,nt,nt,
COc1cc(OC)c2ccc(=O)oc2c1C(CCN1CCCC(C)C1)c1ccc(N(C)C)cc1 (stereo not drawn),-2.1,i,i,-5.7*,i,i,-112%*,i,-26%*,70%*,49%*,i,
COc1ccc2nc(C)cc(NCCN3CCOCC3)c2c1,1.1,i,i,-9.5*,i,i,-328%*,88%*,-64%*,54%*,65%*,i,
COc1ccccc1N1CCN(C(=O)c2cc(-c3ccccc3O)on2)CC1,0.17,i,i,-5.9*,i,i,i,i,i,i,i,i,
Cn1c(=O)c2c(ncn2CC(=O)N/N=C/C=C/c2ccccc2[N+](=O)[O-])n(C)c1=O,-0.59,i,i,i,i,i,nt,nt,nt,nt,nt,nt,
COC(=O)Nc1ccc2c(c1)N(C(=O)CCCl)c1ccccc1S2,0.19,i,i,i,i,i,nt,nt,nt,nt,nt,nt,
